# Laboratory results published in ChEMBL document CHEMBL2311499, “Synthesis, antiproliferative activity and tubulin targeting effect of acridinone and dioxophenothiazine derivatives” (Eur J Med Chem, 2013).
# Active and inactive are the calls of the source. The calls are words filed in the database; no cut-off is given here.
# What was measured:
# [1] = Inhibition of bovine tubulin polymerization after 1 hr; parameters: species or system Bos taurus
# [2] = system: HT-29; test: Antiproliferative activity against human HT-29 cells after 72 hrs by MTT assay; format: functional, cell-based; details: HT-29, 72 h
# Summary of the method: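 HT29 cells were seeded at (1.6–1.8) × 10⁴ per well in medium with 10% FBS, serum-starved after 72 h, and treated the following day for 72 h. Viability was read by MTT (4 mg/mL, 4 h, 37 °C, 5% CO₂) with SDS/HCl solubilisation and absorbance at 570 nm. IC50 is the concentration giving 50% inhibition of proliferation relative to untreated controls.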
# [3] = system: CAL-33; test: Cell cycle arrest in human CAL33 cells assessed as accumulation at S phase at 0.5 uM after 24 hrs flow cytometry; format: functional
# Summary of the method: (§1)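 Flow cytometry: 2.5–4 × 10⁵ cells were seeded in 6-well plates, grown 24 h, then treated for 24 h. Floating and adherent cells were pooled and fixed in cold 70% ethanol for 24 h. Results are reported as the percentage of cells in sub-G1, G1, S and G2 phases.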
# [4] = system: HT-29; test: Cell cycle arrest in human HT-29 cells assessed as accumulation at G1 phase at 0.5 uM after 24 hrs flow cytometry; format: functional; summary of the method: as §1
# [5] = system: CAL-33; test: Cell cycle arrest in human CAL33 cells assessed as accumulation at G1 phase at 0.5 uM after 24 hrs flow cytometry; format: functional; summary of the method: as §1
# [6] = system: HT-29; test: Cell cycle arrest in human HT-29 cells assessed as accumulation at sub-G1 phase at 0.5 uM after 24 hrs flow cytometry; format: functional; summary of the method: as §1
# [7] = system: CAL-33; test: Cell cycle arrest in human CAL33 cells assessed as accumulation at sub-G1 phase at 0.5 uM after 24 hrs flow cytometry; format: functional; summary of the method: as §1
# [8] = system: CAL-33; test: Cell cycle arrest in human CAL33 cells assessed as accumulation at G2 phase at 0.5 uM after 24 hrs flow cytometry; format: functional; summary of the method: as §1
# [9] = system: HT-29; test: Cell cycle arrest in human HT-29 cells assessed as accumulation at S phase at 0.5 uM after 24 hrs flow cytometry; format: functional; summary of the method: as §1
# [10] = system: HT-29; test: Cell cycle arrest in human HT-29 cells assessed as accumulation at G2 phase at 0.5 uM after 24 hrs flow cytometry; format: functional; summary of the method: as §1
# [11] = system: DU-145; test: Antiproliferative activity against human DU145 cells after 72 hrs by MTT assay; format: functional, cell-based; details: DU-145, 72 h
# Summary of the method: (§2)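 MTT viability readout. Cells were seeded at (1.6–1.8) × 10⁴ per well in medium with 10% FBS. After 72 h they were serum-deprived, then treated next day with a range of concentrations. MTT (4 mg/mL) was added for 4 h at 37 °C, 5% CO₂, followed by SDS/HCl lysis and absorbance at 570 nm. IC50 is the concentration giving 50% inhibition of proliferation relative to untreated controls.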
# [12] = system: PC-3; test: Antiproliferative activity against human PC3 cells after 72 hrs by MTT assay; format: functional, cell-based; details: PC-3, 72 h; summary of the method: as §2
# [13] = system: HL-60; test: Cell cycle arrest in human HL60 cells assessed as accumulation at G1 phase at 0.5 uM after 24 hrs flow cytometry; format: functional; summary of the method: as §1
# [14] = system: HL-60; test: Cell cycle arrest in human HL60 cells assessed as accumulation at sub-G1 phase at 0.5 uM after 24 hrs flow cytometry; format: functional; summary of the method: as §1
# [15] = system: CAL-33; test: Antiproliferative activity against human CAL33 cells after 72 hrs by MTT assay; format: functional, cell-based; details: CAL-33, 72 h; summary of the method: as §2
# [16] = system: HL-60; test: Antiproliferative activity against human HL60 cells after 72 hrs by MTT assay; format: functional, cell-based; details: HL-60, 72 h; summary of the method: as §2
# [17] = system: HL-60; test: Cell cycle arrest in human HL60 cells assessed as accumulation at S phase at 0.5 uM after 24 hrs flow cytometry; format: functional; summary of the method: as §1
# [18] = system: HL-60; test: Cell cycle arrest in human HL60 cells assessed as accumulation at G2 phase at 5 uM after 24 hrs flow cytometry; format: functional; summary of the method: as §1
# [19] = system: HT-29; test: Cell cycle arrest in human HT-29 cells assessed as accumulation at G2 phase at 5 uM after 24 hrs flow cytometry; format: functional; summary of the method: as §1
# [20] = system: CAL-33; test: Cell cycle arrest in human CAL33 cells assessed as accumulation at G2 phase at 5 uM after 24 hrs flow cytometry; format: functional; summary of the method: as §1
# [21] = system: HL-60; test: Cell cycle arrest in human HL60 cells assessed as accumulation at S phase at 5 uM after 24 hrs flow cytometry; format: functional; summary of the method: as §1
# [22] = system: CAL-33; test: Cell cycle arrest in human CAL33 cells assessed as accumulation at S phase at 5 uM after 24 hrs flow cytometry; format: functional; summary of the method: as §1
# [23] = system: HT-29; test: Cell cycle arrest in human HT-29 cells assessed as accumulation at S phase at 5 uM after 24 hrs flow cytometry; format: functional; summary of the method: as §1
# [24] = system: HL-60; test: Cell cycle arrest in human HL60 cells assessed as accumulation at G1 phase at 5 uM after 24 hrs flow cytometry; format: functional; summary of the method: as §1
# [25] = system: HT-29; test: Cell cycle arrest in human HT-29 cells assessed as accumulation at G1 phase at 5 uM after 24 hrs flow cytometry; format: functional; summary of the method: as §1
# [26] = system: CAL-33; test: Cell cycle arrest in human CAL33 cells assessed as accumulation at G1 phase at 5 uM after 24 hrs flow cytometry; format: functional; summary of the method: as §1
# [27] = system: HL-60; test: Cell cycle arrest in human HL60 cells assessed as accumulation at sub-G1 phase at 5 uM after 24 hrs flow cytometry; format: functional; summary of the method: as §1
# [28] = system: CAL-33; test: Cell cycle arrest in human CAL33 cells assessed as accumulation at sub-G1 phase at 5 uM after 24 hrs flow cytometry; format: functional; summary of the method: as §1
# [29] = system: HT-29; test: Cell cycle arrest in human HT-29 cells assessed as accumulation at sub-G1 phase at 5 uM after 24 hrs flow cytometry; format: functional; summary of the method: as §1
# [30] = system: HL-60; test: Cell cycle arrest in human HL60 cells assessed as accumulation at G2 phase at 0.5 uM after 24 hrs flow cytometry; format: functional; summary of the method: as §1
# [31] = molecular target: DNA topoisomerase 2-alpha (Homo sapiens) (UniProt P11388); test: Inhibition of human topoisomerase 2-mediated supercoiled plasmid DNA cleavage at 50 uM after 30 min by agarose gel electrophoresis
# [32] = system: CAL-33; test: Cell cycle arrest in human CAL33 cells assessed as accumulation at G2 phase at 0.5 uM after 24 hrs flow cytometry
# Chain of DNA topoisomerase 2-alpha (Homo sapiens) (P11388 whole entry): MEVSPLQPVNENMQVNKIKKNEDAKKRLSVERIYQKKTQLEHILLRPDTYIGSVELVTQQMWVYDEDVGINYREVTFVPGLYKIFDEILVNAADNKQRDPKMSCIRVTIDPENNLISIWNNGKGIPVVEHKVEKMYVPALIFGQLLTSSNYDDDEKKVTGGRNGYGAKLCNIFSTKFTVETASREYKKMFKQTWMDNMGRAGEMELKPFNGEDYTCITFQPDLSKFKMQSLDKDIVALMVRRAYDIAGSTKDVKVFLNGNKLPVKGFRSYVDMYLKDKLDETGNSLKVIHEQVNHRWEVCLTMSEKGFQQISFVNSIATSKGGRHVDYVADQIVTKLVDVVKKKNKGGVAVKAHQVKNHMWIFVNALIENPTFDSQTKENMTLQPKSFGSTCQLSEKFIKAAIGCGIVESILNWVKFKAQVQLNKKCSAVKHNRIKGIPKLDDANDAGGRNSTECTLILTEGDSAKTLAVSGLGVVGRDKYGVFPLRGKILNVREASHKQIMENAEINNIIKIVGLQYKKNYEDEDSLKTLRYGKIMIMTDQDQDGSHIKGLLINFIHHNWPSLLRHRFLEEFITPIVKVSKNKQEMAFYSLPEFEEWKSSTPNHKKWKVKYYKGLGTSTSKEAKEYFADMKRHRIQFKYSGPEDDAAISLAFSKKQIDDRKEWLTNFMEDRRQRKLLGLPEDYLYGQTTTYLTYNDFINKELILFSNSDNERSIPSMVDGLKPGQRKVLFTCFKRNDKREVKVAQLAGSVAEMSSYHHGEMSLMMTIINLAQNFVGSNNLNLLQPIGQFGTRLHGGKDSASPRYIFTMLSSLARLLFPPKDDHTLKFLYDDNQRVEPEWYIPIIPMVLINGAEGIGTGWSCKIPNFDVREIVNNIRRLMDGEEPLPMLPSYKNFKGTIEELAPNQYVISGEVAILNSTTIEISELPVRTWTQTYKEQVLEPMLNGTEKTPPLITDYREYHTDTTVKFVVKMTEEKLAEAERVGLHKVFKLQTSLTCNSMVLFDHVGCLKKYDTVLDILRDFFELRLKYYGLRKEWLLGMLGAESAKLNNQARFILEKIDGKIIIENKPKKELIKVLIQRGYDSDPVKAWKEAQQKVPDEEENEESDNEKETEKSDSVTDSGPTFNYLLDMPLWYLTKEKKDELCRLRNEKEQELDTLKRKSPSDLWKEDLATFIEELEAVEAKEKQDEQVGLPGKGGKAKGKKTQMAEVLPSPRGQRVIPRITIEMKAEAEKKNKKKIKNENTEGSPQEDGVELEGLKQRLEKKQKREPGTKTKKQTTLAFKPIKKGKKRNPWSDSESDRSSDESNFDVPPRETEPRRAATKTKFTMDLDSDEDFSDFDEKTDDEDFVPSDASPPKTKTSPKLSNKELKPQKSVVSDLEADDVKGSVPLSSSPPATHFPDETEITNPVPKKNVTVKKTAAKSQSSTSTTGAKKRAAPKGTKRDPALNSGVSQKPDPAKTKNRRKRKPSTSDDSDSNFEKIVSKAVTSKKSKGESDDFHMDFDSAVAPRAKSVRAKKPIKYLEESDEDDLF
smiles,measurement,setting,value
O=c1c2ccccc2[nH]c2c(CCc3ccc(O)c(O)c3)cccc12,IC50,[1],> 10000 nM
same,IC50,[2],> 50000 nM
COc1ccc(CCc2cccc3c(=O)c4ccccc4[nH]c23)cc1O,IC50,[1],510 nM
same,IC50,[2],12000 nM
CC[C@]1(O)C[C@H]2CN(CCc3c([nH]c4ccccc34)[C@@](C(=O)OC)(c3cc4c(cc3OC)N(C=O)[C@H]3[C@@](O)(C(=O)OC)[C@H](OC(C)=O)[C@]5(CC)C=CCN6CC[C@]43[C@@H]65)C2)C1 [VINCRISTINE],Activity,[3],17.13%
same,Activity,[4],16.43%
same,Activity,[5],14.29%
same,Activity,[6],5.97%
same,Activity,[7],20.5%
same,Activity,[8],72.5%
same,Activity,[9],4.65%
same,Activity,[10],72.53%
CC(=O)O[C@@]12CO[C@@H]1C[C@H](O)[C@@]1(C)C(=O)[C@H](O)C3=C(C)[C@@H](OC(=O)[C@H](O)[C@@H](NC(=O)OC(C)(C)C)c4ccccc4)C[C@@](O)([C@@H](OC(=O)c4ccccc4)[C@H]21)C3(C)C.O.O.O [DOCETAXEL],Activity,[3],15.41%
same,Activity,[4],7.85%
same,Activity,[5],4.99%
same,Activity,[6],0.86%
same,Activity,[7],17.11%
same,Activity,[8],88.2%
same,Activity,[9],2.76%
same,Activity,[10],88.24%
COc1ccc(CCc2cccc3c(=O)c4ccccc4[nH]c23)cc1OC,IC50,[1],> 10000 nM
same,IC50,[2],> 50000 nM
COc1ccc(CCN2C=CC=C3C2=Nc2ccccc2OS3(=O)=O)cc1,IC50,[11],17 nM
same,IC50,[12],475 nM
same,IC50,[1],2400 nM
same,IC50,[2],24 nM
COc1cc(CCc2cccc3c2Nc2ccccc2S3(=O)=O)cc(OC)c1OC,IC50,[1],> 10000 nM
same,IC50,[2],> 100000 nM
CCC1=C[C@@H]2CN(C1)Cc1c([nH]c3ccccc13)[C@@](C(=O)OC)(c1cc3c(cc1OC)N(C)[C@H]1[C@@](O)(C(=O)OC)[C@H](OC(C)=O)[C@]4(CC)C=CCN5CC[C@]31[C@@H]54)C2 [VINORELBINE],Activity,[3],17.62%
same,Activity,[4],21.42%
same,Activity,[5],9.96%
same,Activity,[6],1.39%
same,Activity,[7],24.44%
same,Activity,[8],72.8%
same,Activity,[9],3.41%
same,Activity,[10],72.85%
COc1ccc(CCc2cccc3c(=O)c4ccccc4[nH]c23)cc1,Activity,[3],28.46%
same,Activity,[13],25.15%
same,Activity,[4],14.55%
same,Activity,[5],4%
same,Activity,[14],37.16%
same,Activity,[6],0.65%
same,Activity,[7],9.84%
same,IC50,[11],50 nM
same,IC50,[12],750 nM
same,IC50,[15],37 nM
same,IC50,[16],100 nM
same,IC50,[1],> 10000 nM
same,IC50,[2],51 nM
same,Activity,[8],57.42%
same,Activity,[17],18.5%
same,Activity,[9],2.75%
same,Activity,[18],15.2%
same,Activity,[19],73.1%
same,Activity,[20],35.16%
same,Activity,[21],26.55%
same,Activity,[22],33.12%
same,Activity,[23],4.6%
same,Activity,[24],24.4%
same,Activity,[25],21.11%
same,Activity,[26],8.35%
same,Activity,[27],34.34%
same,Activity,[28],22.73%
same,Activity,[29],0.83%
same,Activity,[30],19.58%
same,Activity,[10],81.81%
same,inhibition,[31],Active
COc1ccc(CCc2cccc3c2Nc2ccccc2S3(=O)=O)cc1,Activity,[13],57.66%
same,Activity,[4],73.56%
same,Activity,[14],8.22%
same,Activity,[6],1.63%
same,IC50,[11],810 nM
same,IC50,[12],> 50000 nM
same,IC50,[15],627 nM
same,IC50,[16],1650 nM
same,IC50,[1],> 10000 nM
same,IC50,[2],870 nM
same,Activity,[17],21.83%
same,Activity,[9],8.63%
same,Activity,[18],14.77%
same,Activity,[19],87.92%
same,Activity,[21],24.77%
same,Activity,[23],2.46%
same,Activity,[24],26.83%
same,Activity,[25],8.63%
same,Activity,[27],34.12%
same,Activity,[29],0.47%
same,Activity,[30],12.4%
same,Activity,[32],15.95%
same,inhibition,[31],Active
COc1ccc(S(=O)(=O)Nc2cccnc2Nc2ccc(O)cc2)cc1 [ABT-751],IC50,[1],2200 nM
same,IC50,[2],210 nM
COc1ccc(CCc2cccc3c2Nc2ccccc2S3(=O)=O)cc1O,IC50,[1],1250 nM
same,IC50,[2],7200 nM
COc1ccc(CCc2cccc3c2Nc2ccccc2S3(=O)=O)cc1OC,IC50,[1],> 10000 nM
same,IC50,[2],> 50000 nM
O=S1(=O)c2ccccc2Nc2c(CCc3ccc(O)c(O)c3)cccc21,IC50,[1],> 10000 nM
same,IC50,[2],> 100000 nM
COc1cc(CCc2cccc3c(=O)c4ccccc4[nH]c23)cc(OC)c1OC,IC50,[11],> 100000 nM
same,IC50,[12],> 100000 nM
same,IC50,[15],> 100000 nM
same,IC50,[16],> 50000 nM
same,IC50,[1],> 10000 nM
same,IC50,[2],> 100000 nM
same,inhibition,[31],Active
